Sampled rows, rich in hits. Any-hit rate of the full collection: about 3.5%.
MrgX1 allo act: human MrgX1 positive allosteric modulation, primary screen; MrgX1-HEK293, Fluo-4 calcium flux, FDSS; hits give high values; 310,000 compounds, 0.63% hits; Q96LB2; B-score at 10 µM; AID 588675;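 active = plate-corrected calcium response at least 3 library SD above typical, normal starting fluorescence, not activating the receptor alone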;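 note: compound read alongside a low EC10 to EC30 dose of BAM8-22 agonist; peak minus trough fluorescence over baseline measured at the second addition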
Target sequence (Q96LB2 whole entry, looked up): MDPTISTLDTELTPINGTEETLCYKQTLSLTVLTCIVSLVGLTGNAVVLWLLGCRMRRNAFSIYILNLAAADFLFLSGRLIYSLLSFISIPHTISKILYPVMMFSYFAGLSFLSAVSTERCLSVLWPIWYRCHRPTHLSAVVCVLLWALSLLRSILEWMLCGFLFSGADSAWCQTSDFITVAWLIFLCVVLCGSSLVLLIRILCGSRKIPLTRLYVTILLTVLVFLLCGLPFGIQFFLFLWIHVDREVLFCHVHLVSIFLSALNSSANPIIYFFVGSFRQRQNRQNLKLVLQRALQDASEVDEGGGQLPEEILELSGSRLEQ
MrgX1 ag: human MrgX1 receptor agonism, primary screen; MrgX1-HEK293 cells, Fluo-4 calcium fluorescence, agonist mode; hits give high values; Q96LB2; 310,000 compounds, 0.44% hits; B-score at 10 µM; AID 588627;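 active = calcium response B-score plate-corrected fluorescence ratio at least 3 library SD, with starting fluorescence B-score inside 5 SD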
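System – MrgX1-expressing HEK293 cells · Incubation – cells plated overnight, dye loaded 0.5 h 37 °C, 0.5 h room temperature · Technique – kinetic Fluo-4 NW fluorescence of intracellular calcium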
RGS4 block: human RGS4 inhibition | 310,000 compounds, 0.45% hits | B-score at 10 µM | P49798 | HEK293 M3R/RGS4 inducible, Fluo-4 calcium flux; hits give high values; triggered by carbachol at its EC20;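 active = B-score, a plate-corrected calcium signal, over three deviations above library mean, with baseline fluorescence within five deviations of library mean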;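 note: RGS4 expression induced by doxycycline in cells with stable M3 receptor; B-score is computed from the integrated fluorescence ratio over baseline after carbachol; higher B-score means a larger calcium signal and so more RGS4 inhibition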
Target sequence (P49798 whole entry, looked up): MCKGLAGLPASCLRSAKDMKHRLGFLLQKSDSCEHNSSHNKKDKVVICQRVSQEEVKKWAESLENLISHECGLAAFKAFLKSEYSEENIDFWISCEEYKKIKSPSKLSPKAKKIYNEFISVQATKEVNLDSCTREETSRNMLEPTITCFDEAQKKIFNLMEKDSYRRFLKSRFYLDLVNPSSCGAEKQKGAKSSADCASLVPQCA
RGS4 pot: RGS4 potentiation or activation. HEK293 M3R/inducible RGS4, carbachol calcium flux Fluo4; hits give low values. B-score at 10 µM. 310,000 compounds, 0.92% hits. AID 463111;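 active = B-score of the integrated calcium signal more than 4 SD below the library mean, with starting fluorescence not abnormally high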;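 note: negative B-score means reduced calcium response which marks RGS4 activation or potentiation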
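System: HEK293 FlpIn-TREx cells, stable M3R, doxycycline-inducible RGS4. Timing: overnight RGS4 induction, 30 min dye load 37 °C, 20 min compound RT. Also added: carbachol, ECmax concentration. Measured by: Fluo4 fluorescence kinetic imaging of calcium. Evaluation: integrated calcium ratio converted to B score.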
MrgX1 antag: human MrgX1 receptor antagonism, primary screen; Q96LB2; MRGX1-HEK293 calcium flux, Fluo-4, BAM8-22 antagonism; hits give low values; B-score at 10 µM; 310,000 compounds, 1.3% hits; AID 588676;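 active = calcium-response B-score plate-corrected more than 3 library SD below zero, starting fluorescence within 5 deviations, no agonist response on first addition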;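 note: peak minus trough fluorescence over baseline after final BAM8-22 challenge near maximal dose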
RGS4 activ val: RGS4 activation, validation assay | shares compounds with RGS4 pot | HEK293 M3R/RGS4 inducible, carbachol calcium flux Fluo4 | inhibition, % at 10 µM | 1,100 compounds, 89% hits | AID 602282;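 active = inhibition above 3 SD of the buffer control wells, cut at about 41% in these data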;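 note: signal is the integrated peak-minus-minimum Fluo4 fluorescence over baseline ratio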
M3R Ca counter: activity in cells without induced RGS4 expression. AID 602283. HEK293 M3R non-induced RGS4, Fluo4 calcium flux; after carbachol challenge at its EC90. inhibition, % at 10 µM. shares compounds with RGS4 pot. 1,100 compounds, 82% hits;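 active = inhibition exceeding 3 SD of buffer-only control wells, cut at about 26% in these data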;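 note: percent drop in integrated peak-minus-baseline over baseline Fluo4 ratio after carbachol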
* hit, by the source's call; i = inactive; x = no result shown.

SMILES	MrgX1 allo act	MrgX1 ag	RGS4 block	RGS4 pot	MrgX1 antag	RGS4 activ val	M3R Ca counter
COc1cc(C(=O)NC(C)Cc2ccccn2)ccc1OC1CCN(C(C)=O)CC1 (configuration not stated)	x	x	i	i	x	x	x
COC(=O)C(O)(CC(=O)Nc1ccc(Cl)cc1Cl)C(F)(F)F (configuration not stated)	i	i	i	-9.21*	i	0.0	0.0
COC(=O)c1cc(=O)n(CCc2ccccc2F)c(=Nc2ccc(F)c(Cl)c2)s1	i	i	i	i	i	x	x
CC(C)(C#CC(O)(c1ccccc1)c1ccccc1)N1CCCC1	i	i	i	-8.92*	i	92.5*	86.8*
O=C1OCC(c2ccc(Cl)s2)=C1c1ccccc1[N+](=O)[O-]	i	i	i	i	i	x	x
OC1(C#CCCN2CCCCC2)c2ccccc2-c2ccccc21	i	i	i	-8.73*	i	92.0*	59.8*
N#C/C(=C/c1ccc(N2CCCCCC2)o1)c1cccc(F)c1	i	i	i	i	i	x	x
COc1ccc(NC(=S)N2CCC(NC(=O)c3cccc(C)c3)CC2)cc1	i	i	i	i	i	x	x
Cc1cc(C)n(S(=O)(=O)c2ccc3ccccc3c2)n1	i	i	i	-7.92*	i	75.5*	83.8*
COc1ccc(OS(=O)(=O)c2c(C)noc2C)cc1	i	i	i	-9.31*	i	84.0*	41.3*
O=C(Nc1nc2c(F)cc(F)cc2s1)C1CC(=O)N(Cc2ccco2)C1 (configuration not stated)	i	i	i	i	i	x	x
COc1cccc(/C=N/n2c(-c3n[nH]c4c3CCC4)n[nH]c2=S)c1O	i	i	i	-9.07*	i	93.5*	93.3*
Cc1cccc2cc3c(N)c(C#N)sc3nc12	i	i	i	i	i	x	x
Cc1cc(C)c2c(CN3CCN(Cc4ccc5c(c4)OCO5)CC3)cc(=O)oc2c1C	i	i	i	-7.73*	i	75.5*	28.3*
COC(=O)c1ccc(CN2CCC(Oc3ccc(C(=O)N4CCCCC4)cc3)CC2)cc1	i	i	i	-9.94*	i	92.5*	80.3*
CCCCN(C(=O)c1ccc(Cl)c([N+](=O)[O-])c1)c1c(N)n(CCC)c(=O)[nH]c1=O	i	i	i	i	i	x	x
CC1(C)CC(=O)C2=C(C1)OC(N)=C(C#N)C2c1ccccc1[N+](=O)[O-] (configuration not stated)	i	i	i	-11*	i	0.0	0.0
CCCc1nc2ccccc2c(C(=O)OCC(=O)N2CCc3ccccc32)c1CC	i	i	i	-8.59*	i	84.5*	83.8*
COc1cccc(C(=O)O/N=C(\N)c2ccc(C)cc2)c1	i	i	i	i	i	x	x
O=S(=O)(c1ccc(Br)s1)N1CCN(Cc2ccc3c(c2)OCO3)CC1	i	i	i	-9.34*	i	89.5*	85.8*
COc1ccc(C(=O)c2sc3nc(C)cc(-c4cccs4)c3c2N)cc1OC	i	i	i	-8.7*	i	83.0*	71.3*
CC[N+]1(C)CCC(=C2c3ccccc3CC(=O)c3sccc32)CC1 (configuration not stated)	i	i	i	-10.8*	-6.66*	95.0*	84.3*
COC(=O)c1cc(NC2c3ccccc3C(=O)N2Cc2ccco2)cc(C(=O)OC)c1 (configuration not stated)	i	i	x	x	i	x	x
O=S(=O)(c1ccc(F)cc1)N1CCN(CCc2ccccc2)CC1	i	i	i	i	i	x	x
O=C(O)CCc1ccc(-c2ccccc2)n1CC(=O)O	i	i	i	i	i	x	x
SMILES	MrgX1 allo act	MrgX1 ag	RGS4 block	RGS4 pot	MrgX1 antag	RGS4 activ val	M3R Ca counter
CC1Cc2ccccc2N1C(=O)COC(=O)c1c2c(nc3ccccc13)CCCCC2 (configuration not stated)	i	i	i	-8.99*	i	88.0*	83.8*
CCCCC(=O)NNC(=S)NC(=O)c1ccc([N+](=O)[O-])cc1	i	i	i	i	i	x	x
CC(C)(O)C#Cc1ccc(CN2CCCC(CO)(Cc3cccc(Cl)c3)C2)cc1 (configuration not stated)	i	i	i	-8.98*	i	76.0*	31.3*
COc1ccc(/C=C2\C(=O)ON=C2c2ccccc2)cc1	i	i	i	i	i	x	x
COc1ccc2cc3cc(C(=O)Nc4ccccc4N4CCN(C)CC4)oc3nc2c1	i	i	i	-8.89*	i	39.5*	0.0
NS(=O)(=O)c1ccc(NC(=O)COC(=O)CCC2CCCCC2)cc1	i	i	i	i	i	x	x
O=C(NC1CCCC1)c1cc2nc(-c3ccccc3)cc(-c3ccccc3)n2n1	i	i	i	-7.73*	i	81.5*	83.8*
Cc1ccc(N2C(=O)CSC2c2c(F)cccc2Cl)cc1 (configuration not stated)	i	i	i	-10.4*	i	93.0*	91.8*
Cn1c(=O)[nH]c2nnc(-c3ccc(Cl)c(Cl)c3)nc2c1=O	i	i	i	-8.89*	i	0.0	0.0
COc1ccc(N(C(=O)Nc2ccc(Cl)cc2)C2=NCCC2)cc1	i	i	i	-10.2*	i	78.5*	37.8*
O=C(Nc1ccc(-c2cccc(F)c2)cc1)C1CCCN(Cc2ccccn2)C1 (configuration not stated)	i	i	i	-8.14*	i	50.0*	29.3*
Cc1sc2cc3c(c(C(=O)c4ccccc4)[n+]2c1C)-c1cccc2cccc-3c12	i	i	i	-14*	i	91.5*	91.3*
CNC(=O)Nc1cc(C(F)(F)F)cc(C(F)(F)F)c1	i	i	i	i	i	x	x
CCN(CC)CCNc1ccnc2cc(Cl)ccc12	i	i	i	i	i	x	x
COc1cccc(C(=O)Nc2cccc(-c3nnc(-c4ccccc4)o3)c2)c1	i	i	i	-11.2*	i	76.0*	37.3*
COc1ccc(OC)c(CN2CCN(Cc3cc(=O)oc4cc(O)ccc34)CC2)c1	i	i	i	i	i	x	x
COCCN(C(=O)Nc1ccccc1OC)c1nc2ccccc2s1	i	i	i	-7.73*	i	92.0*	91.3*

Assay outcomes (PubChem BioAssay)
